# According to ChEMBL document CHEMBL1132599, “Bisquaternary ligands of the common allosteric site of M2 acetylcholine receptors: search for the minimum essential distances between the pharmacophoric elements” (J Med Chem, 1999):
# Tests used:
# [1] = Half life (t1/2) value of the compound.; assay type: ADME
# Outline: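 Chemical hydrolysis followed by UV spectroscopy for 24 h at 20 °C in TRIS-HCl–Mg buffer (3.6 mM MgHPO4, 50 mM TRIS, pH 7.3); half-life of the compound reported in hours.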
# [2] = molecular target: T1, Muscarinic acetylcholine receptor M2 (Sus scrofa, UniProt P06199); test: Allosteric potency against the dissociation of radioligand [3H]N-methylscopolamine from the porcine cardiac Muscarinic acetylcholine receptor M2
# T1 sequence (P06199 whole entry): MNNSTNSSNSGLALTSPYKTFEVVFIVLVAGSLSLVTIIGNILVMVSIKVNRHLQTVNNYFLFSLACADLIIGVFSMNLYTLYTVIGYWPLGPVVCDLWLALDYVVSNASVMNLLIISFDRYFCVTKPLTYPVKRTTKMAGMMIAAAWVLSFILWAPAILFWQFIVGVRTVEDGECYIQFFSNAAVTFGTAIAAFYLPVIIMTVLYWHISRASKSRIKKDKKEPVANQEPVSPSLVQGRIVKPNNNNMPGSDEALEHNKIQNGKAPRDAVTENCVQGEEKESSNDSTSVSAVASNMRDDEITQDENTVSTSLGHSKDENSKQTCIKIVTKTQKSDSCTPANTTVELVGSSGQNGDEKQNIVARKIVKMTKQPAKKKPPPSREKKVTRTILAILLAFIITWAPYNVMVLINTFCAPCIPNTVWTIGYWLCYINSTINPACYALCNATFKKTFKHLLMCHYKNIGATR
# Outline: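 Porcine ventricular membranes: homogenized in 0.32 M sucrose, spun at 300g then 80000g, resuspended in 50 mM Tris-HCl pH 7.4. Labeled with 0.2 nM [3H]NMS for 30 min in 2.6 mM MgHPO4/45 mM Tris-HCl, pH 7.3, 37 °C. Dissociation started with 1 µM atropine plus modulator, sampled up to 2 h (some two-point, 0 and 4 min), then filtered and counted. EC50 is the concentration halving monoexponential k-1 (4–6 concentrations).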
Compound,half-life [1],EC50 [2]
C[N+](C)(CCCC[N+](C)(C)CCCN1C(=O)c2ccccc2C1=O)CCCN1C(=O)c2ccccc2C1=O.[Br-].[Br-],14 h,2690 nM
O=C1c2ccccc2C(=O)N1C[n+]1ccc(CCCc2cc[n+](CN3C(=O)c4ccccc4C3=O)cc2)cc1,,50800 nM
O=C1c2ccccc2C(=O)N1CCCO/N=C/c1cc[n+](CCC[n+]2ccc(/C=N/OCCCN3C(=O)c4ccccc4C3=O)cc2)cc1,,520 nM
C[N+](C)(CCCN1C(=O)c2ccccc2C1=O)CCCN1C(=O)c2ccccc2C1=O,,8820 nM
O=C1c2ccccc2C(=O)N1CCC[n+]1ccc(CCc2cc[n+](CCCN3C(=O)c4ccccc4C3=O)cc2)cc1,,2340 nM
O=C1c2ccccc2C(=O)N1CC[n+]1ccc(CCCc2cc[n+](CCN3C(=O)c4ccccc4C3=O)cc2)cc1,,3490 nM
O=C1c2ccccc2C(=O)N1CCCC[n+]1ccc(CCc2cc[n+](CCCCN3C(=O)c4ccccc4C3=O)cc2)cc1,,470 nM
C[N+](C)(CCCN1C(=O)c2ccccc2C1=O)CCC[N+](C)(C)CCCN1C(=O)c2ccccc2C1=O.[Br-].[Br-],14.5 h,3800 nM
O=C1c2ccccc2C(=O)N1CCC[n+]1ccc(CCCc2cc[n+](CCCN3C(=O)c4ccccc4C3=O)cc2)cc1,,4870 nM
O=C1c2ccccc2C(=O)N1CCCC[n+]1ccc(-c2cc[n+](CCCCN3C(=O)c4ccccc4C3=O)cc2)cc1,,4650 nM

# More lines, in order of falling EC50 [2], values ahead:
half-life [1],EC50 [2],Compound
,1900 nM,O=C1c2ccccc2C(=O)N1CO/N=C/c1cc[n+](CCCC[n+]2ccc(/C=N/OCN3C(=O)c4ccccc4C3=O)cc2)cc1
18 h,1440 nM,C[N+](C)(CCCCCC[N+](C)(C)CCCN1C(=O)c2ccccc2C1=O)CCCN1C(=O)c2ccccc2C1=O.[Br-].[Br-]
,1400 nM,O=C1c2ccccc2C(=O)N1CO/N=C/c1cc[n+](CCCCCC[n+]2ccc(/C=N/OCN3C(=O)c4ccccc4C3=O)cc2)cc1
17.4 h,1390 nM,C[N+](C)(CCCCC[N+](C)(C)CCCN1C(=O)c2ccccc2C1=O)CCCN1C(=O)c2ccccc2C1=O.[Br-].[Br-]
,630 nM,O=C1c2ccccc2C(=O)N1CCCC[n+]1ccc(CCCc2cc[n+](CCCCN3C(=O)c4ccccc4C3=O)cc2)cc1
35.2 h,570 nM,C[N+](C)(CCCCCCCC[N+](C)(C)CCCN1C(=O)c2ccccc2C1=O)CCCN1C(=O)c2ccccc2C1=O.[Br-].[Br-]
19.3 h,530 nM,C[N+](C)(CCCCCCCCCC[N+](C)(C)CCCN1C(=O)c2ccccc2C1=O)CCCN1C(=O)c2ccccc2C1=O.[Br-].[Br-]
,510 nM,O=C1c2ccccc2C(=O)N1CO/N=C/c1cc[n+](CCC[n+]2ccc(/C=N/OCN3C(=O)c4ccccc4C3=O)cc2)cc1
,510 nM,O=C1c2ccccc2C(=O)N1CCCO/N=C/c1cc[n+](CCCCC[n+]2ccc(/C=N/OCCCN3C(=O)c4ccccc4C3=O)cc2)cc1
,450 nM,O=C1c2ccccc2C(=O)N1CCCO/N=C/c1cc[n+](CCCCCC[n+]2ccc(/C=N/OCCCN3C(=O)c4ccccc4C3=O)cc2)cc1
16.4 h,370 nM,C[N+](C)(CCCCCCC[N+](C)(C)CCCN1C(=O)c2ccccc2C1=O)CCCN1C(=O)c2ccccc2C1=O.[Br-].[Br-]
,350 nM,O=C1c2ccccc2C(=O)N1CCCO/N=C/c1cc[n+](CCCC[n+]2ccc(/C=N/OCCCN3C(=O)c4ccccc4C3=O)cc2)cc1
